According to ChEMBL document CHEMBL1141447, “Nitrogen-containing verticillene diterpenoids from the Taiwanese soft coral Cespitularia taeniata” (2007):
Converted amounts (≈) assume the structure as drawn. The source made the active and inactive calls. No cut-off for these calls is given here.

Legend:
Micrococcus luteus = test: Antimicrobial activity against Micrococcus luteus IFM2066; assay type: functional
Staphylococcus aureus = test: Antimicrobial activity against Staphylococcus aureus 209P; assay type: functional, organism-based
L1210 = test: Cytotoxicity against mouse L1210 cells at 5.1 ug/ml after 48 hrs; assay type: functional, cell-based
How it was run: (§1)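 KB (human oral epidermoid carcinoma) or L1210 (mouse leukemia) cells were incubated at 37 °C for 48 h in medium with graded concentrations of compound, dissolved in 0.6% Me2SO. IC50 was read from a plot of log concentration against growth rate of the treated cells.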

KB = test: Cytotoxicity against human KB cells at 3.7 ug/ml after 48 hrs; assay type: functional, cell-based; how it was run: as §1
Trichophyton benhamiae [1] = test: Antimicrobial activity against Trichophyton mentagrophytes; assay type: functional, Arthroderma benhamiae
Cryptococcus neoformans = test: Antimicrobial activity against Cryptococcus neoformans IFM46914; assay type: functional
Trichophyton benhamiae [2] = test: Antimicrobial activity against Trichophyton mentagrophytes IFM45110; assay type: functional, Arthroderma benhamiae

| Structure (SMILES) | MIC (Micrococcus luteus) | Activity (Staphylococcus aureus) | Activity (L1210) | Activity (KB) | MIC (Trichophyton benhamiae [1]) | MIC (Cryptococcus neoformans) | MIC (Trichophyton benhamiae [2]) |
| --- | --- | --- | --- | --- | --- | --- | --- |
| C=C1CC[C@@H]2CCC3=C([C@@H](C/C(C)=C/[C@@H](O)C1)NC3=O)C2(C)C [CESPITULACTAM D] | 4.16 µg/mL (≈ 13.2 µM) | inactive | inactive | inactive |  |  |  |
| C=C1CC[C@@H]2CCC3=C([C@@H](C/C(C)=C/[C@@H](OC(C)=O)C1)NC3=O)C2(C)C [CESPITULACTAM E] |  | inactive | inactive | inactive | 4.16 µg/mL (≈ 11.6 µM) |  |  |
| C=C1CC[C@@H]2CCC3=C(C2(C)C)[C@@](O)(C/C(C)=C/[C@@H](O)C1)NC3=O |  | inactive | inactive | inactive |  |  |  |
| C=C1CC[C@@H]2CCC3C(=O)N/C(=C/C(C)CC(=O)C1)C3(O)C2(C)C (stereo partly drawn) |  | inactive | inactive | inactive |  | 4.16 µg/mL (≈ 12.6 µM) |  |
| C=C1CC[C@@H]2CC[C@@H]3C(=O)N(CCc4ccc(O)cc4)C(=C3C2(C)C)C/C(C)=C/[C@@H](O)C1 [CESPITULACTAM K] | 4.16 µg/mL (≈ 9.55 µM) | inactive | Active | Active |  | 4.16 µg/mL (≈ 9.55 µM) |  |
| C=C1CC[C@@H]2CCC3=C([C@@H](C/C(C)=C/[C@@H](O)C1)N(CCc1c[nH]c4ccccc14)C3=O)C2(C)C [CESPITULACTAM J] | 4.16 µg/mL (≈ 9.07 µM) | inactive | inactive | inactive | 4.16 µg/mL (≈ 9.07 µM) | 4.16 µg/mL (≈ 9.07 µM) |  |
| C=C1CC[C@@H]2CCC3=C([C@@H](C/C(C)=C/[C@@H](O)C1)N(C)C3=O)C2(C)C |  | inactive | inactive | inactive |  |  |  |
| C=C1CC[C@@H]2CCC3=C(C2(C)C)[C@@](O)(C/C(C)=C/[C@@H](O)C1)N(CC)C3=O [CESPITULACTAM G] |  | inactive | inactive | inactive |  |  | 2.08 µg/mL (≈ 5.79 µM) |
